Legend:
Hepatitis C virus [1] = assay: Antiviral activity against Hepatitis C virus subtype 1b Con1 infected in human HuH7 cells after 3 days by luciferase reporter gene assay; assay type: functional, organism-based, Hepacivirus hominis; conditions: Con1, Huh-7, 72 h
Outline: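 Huh7-derived 2209-23 cells stably carrying a GT 1b Con1 subgenomic replicon encoding Renilla luciferase, incubated with compound for 3 days. The EC50 is the concentration that reduces reporter luciferase activity by 50% versus untreated controls. Values are reported as mean ± SD over repeated experiments, with the number of experiments differing by compound.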

[2] = Cytotoxicity against human HuH7 cells; assay type: cell-based, Huh-7
Outline: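 Viability of the stable GT 1b Con1 replicon cells was measured by MTT or WST-1 assay to give CC50, the 50% cytotoxic concentration. The number of experiments matched the EC50 determinations, and values are reported as mean ± SD.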

Hepatitis C virus [3] = assay: Antiviral activity against HCV infected in human assessed as log reduction in viral load at 4500 […] BID; assay type: functional, Hepacivirus hominis
Hepatitis C virus [4] = assay: Antiviral activity against HCV infected in human assessed as log reduction in viral load measured on day 4 postdose; assay type: functional, Hepacivirus hominis
Hepatitis C virus [5] = assay: Antiviral activity against HCV subtype 1b infected in human HuH7 cells assessed as number of resistant colonies formed at 10 times EC50 after 3 weeks; assay type: functional, Hepacivirus hominis, genotype 1b, Huh-7
Outline: (§1)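 Huh7 cells stably carrying a GT 1b subgenomic neoR replicon, seeded at 1 × 10^5 cells/well with 0.5 mg/ml G418, were exposed to one or two inhibitors at multiples of EC50 (from the 3-day Con1 2209-23 luciferase assay). Medium was changed twice weekly, with a 1:4 split at ~95% confluence. After 3 weeks, cells were formaldehyde-fixed and crystal violet-stained, and colonies were counted.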

Hepatitis C virus [6] = assay: Antiviral activity against HCV subtype 1b infected in human HuH7 cells assessed as number of resistant colonies formed at 15 times EC50 after 3 weeks; assay type: functional, Hepacivirus hominis, genotype 1b, Huh-7; outline: as §1
Hepatitis C virus [7] = assay: Antiviral activity against HCV genotype 1 infected in human assessed as log reduction in viral load at 750 mg administered every 8 hrs for 14 days
Hepatitis C virus [8] = assay: Antiviral activity against HCV infected in human assessed as log reduction in viral load at 800 […] SID; assay type: functional, Hepacivirus hominis

SMILES | EC50 (Hepatitis C virus [1]) [µM] | CC50 [2] [µM] | other results
C[C@@]1(F)[C@H](O)[C@@H](CO)O[C@H]1n1ccc(N)nc1=O | 0.61 | > 100 | 
C[C@@]1(O)[C@H](O)[C@@H](CO)O[C@H]1n1ccc(N)nc1=O | 1.23 | > 100 | 
[N-]=[N+]=N[C@]1(CO)O[C@@H](n2ccc(N)nc2=O)[C@H](O)[C@@H]1O [4'-AZIDOCYTIDINE] | 1.28 | > 100 | 
CC(C)C(=O)OC[C@@]1(N=[N+]=[N-])O[C@@H](n2ccc(N)nc2=O)[C@H](OC(=O)C(C)C)[C@@H]1OC(=O)C(C)C [BALAPIRAVIR] |  |  | FC (Hepatitis C virus [3]): 3.7
CNC(=O)c1c(-c2ccc(F)cc2)oc2cc(N(CCO)S(C)(=O)=O)c(C3CC3)cc12 [NESBUVIR] | 0.017 | > 100 | FC (Hepatitis C virus [4]): 1.4; Activity (Hepatitis C virus [5]): 60; Activity (Hepatitis C virus [6]): 36
CCC[C@H](NC(=O)[C@@H]1[C@H]2CCC[C@H]2CN1C(=O)[C@@H](NC(=O)[C@@H](NC(=O)c1cnccn1)C1CCCCC1)C(C)(C)C)C(=O)C(=O)NC1CC1 [TELAPREVIR] | 0.56 | 26.7 | Activity (Hepatitis C virus [6]): 93; Activity (Hepatitis C virus [7]): > 4 log10IU/ml
CC(C)[C@H](N)C(=O)O[C@@H]1[C@@H](CO)O[C@@H](n2ccc(N)nc2=O)[C@]1(C)O [VALOPICITABINE] |  |  | FC (Hepatitis C virus [8]): 1.2

From ChEMBL document CHEMBL1255315, “The hepatitis C virus replicon presents a higher barrier to resistance to nucleoside analogs than to nonnucleoside polymerase or protease inhibitors” (Antimicrob Agents Chemother, 2008)
